High-throughput results deposited in PubChem by several laboratories.
NR2E3 ag-1: activates human photoreceptor nuclear receptor NR2E3 | inhibition of corepressor binding, % at 4.78 µM | 0.12% of 320,000 active | GST-NR2E3/biotin-RetCOR TR-FRET, 1536-well | AID 2300;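 active = percent inhibition above the cutoff of mean plus 3 SD of all tested compounds, set per screening campaign, cut at about 20% in these data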;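 note: 0% = DMSO wells and 100% = biotin wells as full block of FRET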
Target sequence (Q9Y5X4 whole entry, looked up): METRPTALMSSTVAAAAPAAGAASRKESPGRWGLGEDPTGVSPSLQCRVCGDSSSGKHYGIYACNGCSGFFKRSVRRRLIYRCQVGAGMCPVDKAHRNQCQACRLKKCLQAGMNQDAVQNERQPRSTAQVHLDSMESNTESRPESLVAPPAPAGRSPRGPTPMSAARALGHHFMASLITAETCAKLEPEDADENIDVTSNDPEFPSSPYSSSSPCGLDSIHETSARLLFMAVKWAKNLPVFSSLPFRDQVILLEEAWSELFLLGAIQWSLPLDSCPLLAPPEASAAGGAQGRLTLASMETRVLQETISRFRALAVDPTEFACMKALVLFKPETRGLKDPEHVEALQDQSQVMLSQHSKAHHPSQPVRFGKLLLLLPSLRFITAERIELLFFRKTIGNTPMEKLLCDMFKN
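System: GST-tagged NR2E3 plus biotinylated RetCOR corepressor; Buffer or medium: pH 7.5 Tris-based buffer; Probe or stimulus: RetCOR corepressor, biotinylated, 7 nM; Doses: compound at 4.8 µM, single dose; Schedule: 5 h incubation at 4 °C; Technique: time-resolved FRET; Evaluation: percent inhibition of TR-FRET ratio; Replication: one well per compound, singlicate testing.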
NR2E3 ag-2: activates human NR2E3 receptor. Q9Y5X4. CHO-S Gal4-NCOR/VP16-NR2E3 two-hybrid, luciferase. inhibition of corepressor binding, % at 3.98 µM. 0.35% of 360,000 active. AID 602229;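 active = inhibition above the mean of all tested compounds plus 3 SD, cut at about 70% in these data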;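 note: 0% = DMSO with NR2E3 transfected cells and 100% = cells lacking NR2E3 construct; higher means lower luciferase signal from less NR2E3 corepressor binding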
PG9 binder: binds the HIV-1 gp120 antibody PG9; TR-FRET gp120-PG9 antibody binding; AID 624416; 0.43% of 360,000 active; inhibition, % at 6.7 µM; in the data active = inhibition above about 8.5%
NR1D1 modulator: modulators of human Rev-erb alpha DNA binding; Rev-erbα–FITC-DNA binding, fluorescence polarization, 90 min; activity, % at 10 µM; 0.79% of 370,000 active;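 active = activity above about 14%, limit read from the data; passing the limit was not always enough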;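 note: 0% = DMSO wells with 35 nM protein and 100% = DMSO wells with 750 nM protein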
NR2E3 ag confirm: NR2E3 agonism confirmed in two-hybrid assay. shares compounds with NR2E3 ag-2. CHO-S mammalian two-hybrid NR2E3-NCOR, luciferase luminescence. inhibition, % at 3.98 µM. 51% of 2,300 active. AID 624378;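 active = average inhibition above a cutoff equal to the mean inhibition of all tested compounds plus one SD, cut at about 70% in these data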;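 note: 0% = DMSO in NR2E3 cells and 100% = DMSO in cells lacking NR2E3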
VP16 counter: counter-screen for NR2E3 agonists: GAL4-VP16 reporter inhibitors | shares compounds with NR2E3 ag-2 | CHO-S GAL4-VP16 luciferase reporter, luminescence | inhibition, % at 3.98 µM | 29% of 2,300 active | AID 624379;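 active = mean inhibition above a cutoff equal to the average over all tested compounds plus one standard deviation, cut at about 70% in these data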;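 note: luciferase from a UAS reporter driven by GAL4-VP16 transactivation; 0% = DMSO with VP16-transfected cells and 100% = DMSO with cells lacking VP16; higher means less reporter light so more repression of VP16 activity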
* hit, by the source's call. Rows were chosen to be rich in hits. Some 1.4% of all compounds tested hit in one or more screens of this group.

How did COc1ccc(-c2ccc(C(=O)NCc3ccncc3)c3occc23)c(C)c1 do in these assays?
NR2E3 ag-2: 82*; PG9 binder: -3; NR1D1 modulator: 2; NR2E3 ag confirm: 95*; VP16 counter: 82*

How did CC(Oc1ccc(Cl)cc1Cl)c1nc(-c2ccc(NC(=O)c3ccncc3)cc2)no1 (stereo unspecified) do in these assays?
NR2E3 ag-1: -3; NR2E3 ag-2: 51; PG9 binder: -3; NR1D1 modulator: -2; NR2E3 ag confirm: 78*; VP16 counter: 72*

How did CN1C(=O)c2cc(NC(=O)Nc3ccccc3)ccc2OC[C@H]2O[C@@H](CC(=O)Nc3cc(F)ccc3F)CC[C@@H]21 do in these assays?
NR1D1 modulator: 9

Results for Cc1ccccc1-c1nnn(Cc2cccc(S(=O)(=O)N3CCOCC3)c2)n1 ?
NR2E3 ag-1: -1; NR2E3 ag-2: 64; PG9 binder: 1; NR1D1 modulator: 1; NR2E3 ag confirm: 13; VP16 counter: 31

How did Cc1ccc(-n2c(SCc3ccc(Cl)c(Cl)c3)nnc2-c2ccc(C(C)(C)C)cc2)cc1 do in these assays?
NR1D1 modulator: 2

How did CC(=O)c1c(C(C)=O)c(C)n(-c2ccc(C(=O)O)cc2)c1C do in these assays?
NR2E3 ag-1: -2; NR2E3 ag-2: -25; PG9 binder: -1; NR1D1 modulator: -5

How did Cc1c(C)c2cccnc2c2ncccc12 do in these assays?
NR2E3 ag-1: 0; NR2E3 ag-2: 79*; NR2E3 ag confirm: 39; VP16 counter: 9

What do the screens show for `Cc1ccc(-c2nnc(SCc3ccc([N+](=O)[O-])cc3)n2-c2ccccc2)cc1`?
NR1D1 modulator: -1

Results for NC(=O)c1nn(-c2ccccc2)nc1NC(=O)CSc1nnnn1-c1ccc(Cl)cc1 ?
NR2E3 ag-1: -3; NR2E3 ag-2: 92*; PG9 binder: 1; NR1D1 modulator: -1; NR2E3 ag confirm: 97*; VP16 counter: 26

How did Cc1cc(C)c(C)c(S(=O)(=O)N2CCN(c3ccccn3)CC2)c1C do in these assays?
NR2E3 ag-1: 0; NR2E3 ag-2: 3; PG9 binder: 2; NR1D1 modulator: 3

Results for CCOC(=O)Cc1nnc2c(Nc3ccccc3F)nc3nonc3n12 ?
NR2E3 ag-1: 1; NR2E3 ag-2: 71*; PG9 binder: -1; NR1D1 modulator: 1; NR2E3 ag confirm: 74*; VP16 counter: 44

Results for CC(O)CC(C(=O)NNc1ccccc1)C(=O)NNc1ccccc1 (stereo unspecified) ?
NR2E3 ag-1: 5; NR2E3 ag-2: 63; PG9 binder: -2; NR1D1 modulator: -3; NR2E3 ag confirm: 41; VP16 counter: 10

How did Cc1cc(C)cc(NS(=O)(=O)c2ccc(-c3cnc(C4CC4)o3)cc2)c1 do in these assays?
NR2E3 ag-1: 0; NR2E3 ag-2: 53; PG9 binder: -2; NR1D1 modulator: 4; NR2E3 ag confirm: 47; VP16 counter: 34

How did NC(=O)c1c(-c2ccc(Cl)cc2Cl)csc1NC(=O)Cc1ccccc1 do in these assays?
NR2E3 ag-1: -3; NR2E3 ag-2: 56; PG9 binder: -3; NR1D1 modulator: 2; NR2E3 ag confirm: 64; VP16 counter: 62

Results for Cc1ccc(-c2cnc(C(O)c3ccc(Cl)c(F)c3)[nH]2)cc1 (stereo unspecified) ?
NR2E3 ag-2: 49; NR2E3 ag confirm: 49; VP16 counter: 34

Results for COc1cccc2sc(N3CCN(C(=O)c4ccc([N+](=O)[O-])o4)CC3)nc12 ?
NR2E3 ag-1: 1; NR2E3 ag-2: 63; NR2E3 ag confirm: 42; VP16 counter: 34

Results for CCCCCCCCC[n+]1cccc2c3ccccc3ccc21 ?
NR2E3 ag-1: 4; NR2E3 ag-2: 82*; NR2E3 ag confirm: 99*; VP16 counter: 74*

What do the screens show for `COc1cccc(C(=O)Nc2nnc(S(=O)(=O)N(C)Cc3ccc(F)cc3)s2)c1`?
NR2E3 ag-1: 1; NR2E3 ag-2: 50; PG9 binder: 0; NR1D1 modulator: 9; NR2E3 ag confirm: 41; VP16 counter: 19

How did C=C(C)Cn1c(=O)c2c(nc3n2CC(C)CN3Cc2ccccc2)n(C)c1=O (stereo unspecified) do in these assays?
NR2E3 ag-1: -1; NR2E3 ag-2: 63; PG9 binder: -1; NR1D1 modulator: -1; NR2E3 ag confirm: 13; VP16 counter: -20

How did CCc1ccc(-c2cc(C(=O)NN3CCOCC3)c3ccccc3n2)s1 do in these assays?
NR2E3 ag-1: 2; NR2E3 ag-2: -20; PG9 binder: 1; NR1D1 modulator: 8

Results for Cc1cc(OCc2cc(C(=O)N3CCC(Oc4cccnc4)CC3)no2)cc(C)c1Cl ?
NR2E3 ag-1: 4; NR2E3 ag-2: 94*; PG9 binder: 0; NR1D1 modulator: 6; NR2E3 ag confirm: 93*; VP16 counter: 74*

How did COC(=O)C1CN(Cc2cn(CCC3OCCO3)nn2)CCS(=O)(=O)N1Cc1ccc(C)cc1 (stereo unspecified) do in these assays?
NR1D1 modulator: 2

How did CN(c1ccccc1)S(=O)(=O)c1ccc(Cl)c(C(=O)Nc2ccncc2)c1 do in these assays?
NR2E3 ag-1: -2; NR2E3 ag-2: 76*; PG9 binder: -1; NR1D1 modulator: -2; NR2E3 ag confirm: 69; VP16 counter: 56

What do the screens show for `CCCC(=O)N1CCC[C@]2(CC[C@@H](CCC#N)O2)C1`?
NR1D1 modulator: -3

How did COC(=O)C1CN(C2CCCC2)CCS(=O)(=O)N1Cc1ccc(C(F)(F)F)cc1 (stereo unspecified) do in these assays?
NR1D1 modulator: 6

Results for O=C(OC12CCCN(C1)/C(=C/c1cccnc1)C2)c1ccco1 (stereo unspecified) ?
NR1D1 modulator: 4

What do the screens show for `CCOC(=O)c1cc(-c2ccccc2)sc1NC(=O)C(C)C`?
NR2E3 ag-1: -1; NR2E3 ag-2: -5; PG9 binder: 1; NR1D1 modulator: -4

Results for Cc1ccc(NS(=O)(=O)c2ccc(-n3cccn3)cc2)c(C)c1 ?
NR2E3 ag-1: 1; NR2E3 ag-2: 23; PG9 binder: -1; NR1D1 modulator: 0

What do the screens show for `OC1(c2cccc(C(F)(F)F)c2)CCN(c2ncnc3c2[nH]c2ccc(F)cc23)CC1`?
NR2E3 ag-2: 71*; PG9 binder: 0; NR1D1 modulator: 1; NR2E3 ag confirm: 91*; VP16 counter: 71

Results for COc1ccc(CCN(Cc2cccs2)S(=O)(=O)c2ccc(F)cc2)cc1OC ?
NR1D1 modulator: -2

What do the screens show for `CCC(=O)Nc1sc2c(c1C(N)=O)CCN(C(C)=O)C2`?
NR2E3 ag-1: 4; NR2E3 ag-2: -14; PG9 binder: 0; NR1D1 modulator: -5

How did N#Cc1c(NC(=O)CSc2nc(N)cc(=O)[nH]2)sc2c1CCCCCC2 do in these assays?
NR2E3 ag-1: 0; NR2E3 ag-2: 69; PG9 binder: -2; NR1D1 modulator: 2; NR2E3 ag confirm: 36; VP16 counter: 45
